# PGC1a acetyl inh – PGC1a acetylation modulation, inhibitor mode; U2OS PGC1a acetylation, AlphaScreen anti-acetyl-lysine; with virally co-expressed GCN5 acetyltransferase; inhibition, % at 15.6 µM; 350,000 tested, 0.17% active;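 active = every replicate shows inhibition of at least 40%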;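 note: 0% = neutral control wells and 100% = positive control wells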
# S100A4 inh HTS – inhibitors of human S100A4 binding to myosin IIA peptide. P26447. S100A4/TAMRA-MyoIIA peptide fluorescence polarization. inhibition, % at 10.7 µM. 360,000 tested, 0.14% active. AID 652163;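 active = mean inhibition of at least 70% across replicates, with every replicate also reaching that level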
# Target sequence (P26447 whole entry, looked up): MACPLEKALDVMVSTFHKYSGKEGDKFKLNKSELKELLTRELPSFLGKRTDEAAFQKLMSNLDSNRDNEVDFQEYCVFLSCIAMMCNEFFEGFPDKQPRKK
#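 System – human S100A4 monomer protein, biochemical binding assay · Buffer or medium – Calcium-containing HEPES buffer, pH 7.2 · Timing – 5 min between mix addition and reading · Also added – TAMRA-labelled myosin IIA heavy-chain peptide probe, 5 nM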
# SIRT5 block – sirtuin-5 (human) deacylase inhibition; 330,000 tested, 1.1% active; Q9NXA8; inhibition, % at 15 µM; Purified SirT5, succinyl-peptide AMC, trypsin-coupled fluorescence; in the data active = inhibition above about 15%
# Target sequence (Q9NXA8 whole entry, looked up): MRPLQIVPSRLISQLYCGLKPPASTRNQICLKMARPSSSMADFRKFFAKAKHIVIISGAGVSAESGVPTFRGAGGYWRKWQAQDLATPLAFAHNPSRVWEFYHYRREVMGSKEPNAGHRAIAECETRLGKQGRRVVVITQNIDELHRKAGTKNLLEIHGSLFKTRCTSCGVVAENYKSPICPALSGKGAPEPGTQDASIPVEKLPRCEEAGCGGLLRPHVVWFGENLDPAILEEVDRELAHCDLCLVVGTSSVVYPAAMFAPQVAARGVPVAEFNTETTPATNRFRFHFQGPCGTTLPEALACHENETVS
# rRNA inh HTS – selective bacterial rRNA inhibition in E. coli; E. coli WT GFP vs humanized-ribosome RFP mutants, fluorescence, 24 h; stronger effect = lower value; DMSO median 0, no signal -100; GFP signal change (wild-type ribosome), % (concentration not given with the values); 350,000 tested, 1.6% active; AID 720706;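 active = significant combined selectivity score with lowered wild-type GFP, culture density cut under 30%, mutant RFP and density less affected; inactive = any of these conditions unmet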
# C2C12 statin – suppression of simvastatin myotoxicity; C2C12 myotubes + simvastatin, ATP luminescence, 48 h; scaled: DMSO 0, geranylgeraniol control 100; rescue of ATP level, % at 7.49 µM; 330,000 tested, 0.78% active; AID 602340;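 active = mean ATP rescue above about 67%, or every replicate alone reaching that limit, limit read from the data, passing the limit was not always enough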;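 note: myotubes were challenged with 10 µM simvastatin during compound exposure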
# Cneo AK release – Cryptococcus neoformans lysis via adenylate kinase release; 360,000 tested, 0.2% active; lysis activity, % at 15 µM; AID 651654; C. neoformans lysis, adenylate kinase release luminescence, 4 h; normalised: neutral wells 0, clomiphene wells 100;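 active = mean lysis activity across replicates of at least 80%, whatever share of replicates individually reach that level; inactive = mean lysis activity below 80%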
#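 Assay system: Cryptococcus neoformans yeast cells / Dosing: single-point compound dose / Timing: 4 h at 37 °C static, read 1 h later / Measured by: luminescence of released adenylate kinase using an AK detection reagent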
# An asterisk follows results filed as active; ? = inconclusive; . = no result shown. Most compounds without a hit are left out; they make up all but 3% or so of the library.
SMILES,PGC1a acetyl inh,S100A4 inh HTS,SIRT5 block,rRNA inh HTS,C2C12 statin,Cneo AK release
CS(=O)(=O)N(CCc1ccccc1)CC(=O)N1CCc2ccccc2C1,-1.2,.,.,.,110.6*,-0.9
Cc1ccc(C)c(NC(=O)CSc2c(C)n[nH]c2C)c1,9.0,-1.5,1.4,-55.0*,10.8,-0.5
O=C(N[C@H]1CC[C@@H](CCn2cc(-c3ccc(F)cc3)nn2)O[C@H]1CO)c1cnccn1,-1.0,-2.5,0.1,1.1,-1.5,-1.2
CCOc1ccc(OCc2ccc(C(=O)N3CCc4ccccc4C3)o2)cc1,-5.0,-0.6,-2.0,-28.2*,8.3,-2.3
O=C(NCCOc1nc(N2CCCCC2)nc(N2CCCCC2)n1)Nc1ccccc1,12.9,3.1,-1.0,1.1,7.5,10.7
C[C@H]1CN([C@@H](C)CO)S(=O)(=O)c2ccc(C#Cc3cccc(F)c3)cc2O[C@H]1CN(C)S(=O)(=O)c1ccccc1F,0.3,-4.0,41.8*,3.2,21.4,1.2
C[C@@H]1CN([C@@H](C)CO)C(=O)c2cc(NC(=O)Nc3ccc(C(F)(F)F)cc3)ccc2O[C@@H](C)CCCCO[C@H]1CN(C)S(=O)(=O)c1cccs1,0.0,-9.0,7.1,-6.8,-12.5,1.7
Cc1ccc(NC(=O)COC(=O)c2cc(Cl)ccc2[N+](=O)[O-])cc1,.,2.6,1.6,.,.,.
C[C@@H]1CCCCO[C@@H](CN(C)C(=O)Nc2ccc(F)cc2)[C@H](C)CN([C@H](C)CO)C(=O)c2cc(NC(=O)Nc3ccccc3)ccc2O1,-18.5,-8.4,13.2,0.9,18.1,0.9
Cc1ccc(NC(=O)COc2cccc(/C=C3\SC(=S)N(CCC(=O)O)C3=O)c2)cc1Cl,4.9,3.5,26.8*,-2.6,23.6,.
CN1C(=O)c2cc(NC(=O)C3CCOCC3)ccc2OC[C@@H]2O[C@H](CC(=O)NCC3CC3)CC[C@@H]21,1.4,6.4,3.1,5.5,-4.9,-3.3
CC(C)(C)C(=O)OCc1nc(-c2ccc(Cl)cc2)cs1,2.9,-2.9,-1.2,-14.8,8.8,-6.5
COc1ccc(C(=O)C(/C=N/O)=N/Nc2ccc(F)cc2)cc1,6.1,1.9,0.3,-25.9*,-80.4,.
Cc1ccc(N/C=C/C(=O)c2cccs2)cc1C,-4.7,-33.3,-2.5,-20.1*,.,-1.2
O=C1c2ccccc2C(=O)N1CCc1nc2ccccc2c(=O)n1-c1ccccn1,-7.0,.,.,.,1.5,-0.9
CC(C)NC(=O)Nc1ccc2c(c1)CC(=O)N([C@H](C)CO)C[C@@H](C)[C@H](CN(C)C(=O)Nc1ccc3c(c1)OCO3)O2,-8.2,13.8,5.4,3.8,14.6,6.2
CO[C@@H]1CN(C)C(=O)c2ccc(NC(C)=O)cc2OC[C@@H](C)N(C(=O)c2ccc(F)cc2)C[C@@H]1C,17.1,-5.8,1.6,0.4,0.9,3.3
COc1ccc2c3c(n(C)c2c1)[C@@H](CO)N(C(=O)NC1CCCC1)CC31CCN(C)CC1,.,-12.2,-1.6,3.9,.,.
C[C@@H]1CN([C@@H](C)CO)C(=O)Cc2cc(NC(=O)CCCCCC(=O)Nc3ccccc3N)ccc2O[C@H]1CN(C)Cc1ccc(C(F)(F)F)cc1,0.5,-1.3,0.3,-4.2,?,4.6
C[C@@H]1CCCCO[C@@H](CN(C)S(=O)(=O)c2cccs2)[C@@H](C)CN([C@@H](C)CO)C(=O)c2cc(NC(=O)c3ccccc3)ccc2O1,3.1,.,.,0.1,.,-8.7
O=C(c1cccs1)c1coc2ccc(O)c(CN3CCOCC3)c12,.,1.6,29.1*,-3.5,1.2,2.5
CCCCC(=O)N(Cc1ccc(F)cc1)C1CCS(=O)(=O)C1 (centres undefined),-17.2,-4.8,0.1,10.5,87.3*,-0.2
C/C=C/c1ccc([C@H]2[C@H](CO)N3CCCCN(C(=O)Nc4ccc(OC)cc4)C[C@@H]23)cc1,1.9,-2.7,0.6,-10.5,.,-0.6
CCOC(=O)c1ccc(NS(=O)(=O)c2ccc(-c3coc(C)n3)cc2)cc1,-7.3,-3.3,-2.8,1.2,92.8*,2.9
C/C=C/c1ccc([C@H]2[C@@H](CO)N(C(C)=O)C23CN(C(=O)c2ccccc2)C3)cc1,2.2,-7.0,5.1,-0.1,.,.
O=C(CP(=O)(c1ccccc1)c1ccccc1)Nc1nc2ccccc2s1,.,-9.4,-3.4,-35.9*,.,.
O=C(N[C@H]1C=C[C@H](CC(=O)N2CCOCC2)O[C@@H]1CO)c1ccc2c(c1)OCO2,-3.5,6.0,-0.9,1.7,-2.6,-4.1
CN(C)CCCn1c(N)c(S(=O)(=O)c2ccccc2)c2nc3ccccc3nc21,2.9,-5.0,-29.3,-27.7*,.,0.7
